Test results published in article PMC6796888 (ACS Omega, 2019).
≈ marks a conversion by molar mass, not a printed value.

How the values were obtained:
[1] = system: P. aeruginosa; experiment: Synergistic assay with ciprofloxacin; type: cell-based; conditions: P. aeruginosa; 4l combined with CIP
[2] = system: E. faecalis; experiment: Synergistic assay with ciprofloxacin; type: cell-based, Enterococcus faecalis
[3] = system: S. typhimurium; experiment: Synergistic assay with ciprofloxacin; type: cell-based, Salmonella typhimurium
[4] = system: E. coli; experiment: Synergistic assay with ciprofloxacin; type: cell-based, Escherichia coli; conditions: E. coli; 4l combined with CIP
[5] = system: S. pneumoniae; experiment: Synergistic assay with ciprofloxacin; type: cell-based, Streptococcus pneumoniae
[6] = system: P. auroginosa MTCC 2453; experiment: In vitro screening, % growth inhibition at 250 μg/mL; type: cell-based, Pseudomonas auroginosa; conditions: for inhibition at 250 µg/mL: Pseudomonas, MTCC2453, 24 h, read-out: % inhibition at 250 μg/mL
In short: (§1)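 Test compounds dissolved in DMSO and diluted in test medium. Mid-log cultures diluted in nutrient broth to McFarland standard and treated with 250 μg/mL in 96-well plates, 37 °C, 160 rpm, 24 h. Growth read as OD at 580 nm; % inhibition calculated from absorbance against untreated growth. Run twice on different occasions.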

[7] = system: E. faecalis MTCC 439; experiment: as above; type: cell-based, Enterococcus faecalis; conditions: Enterococcus faecalis, MTCC439, 24 h, read-out: % inhibition at 250 μg/mL
In short: as §1

[8] = system: S. pneumoniae MTCC 655; experiment: as above; type: cell-based, Streptococcus pneumoniae; conditions: Streptococcus pneumoniae, MTCC655, 24 h, read-out: % inhibition at 250 μg/mL
In short: as §1

[9] = system: E. coli ATCC 25922; experiment: as above; type: cell-based, Escherichia coli; conditions: Escherichia coli, ATCC25922, 24 h, read-out: % inhibition at 250 μg/mL
In short: as §1

[10] = system: P. auroginosa MTCC 2453; experiment: MIC by broth microdilution; type: cell-based, Pseudomonas auroginosa; conditions: Pseudomonas, MTCC2453

For `O=C(O)c1cn(C2CC2)c2cc(N3CCNCC3)c(F)cc2c1=O` [CIP, ciprofloxacin, reference compound], the MIC in combination [1] was 0.5 µg/mL, the MIC in combination ([2]; E. faecalis, 4l combined with CIP) was 0.0625 µg/mL and the MIC ([2]; Enterococcus faecalis, read-out: MIC alone) was 0.25 µg/mL. For the same compound, the MIC in combination ([3]; S. typhimurium, 4l combined with CIP) was 0.25 µg/mL, the MIC ([3]; Salmonella enterica, TYPHIMURIUM, read-out: MIC alone) was 0.25 µg/mL and the MIC in combination [4] was 0.125 µg/mL. It also gave an MIC in combination ([5]; S. pneumoniae, 4l combined with CIP) of 0.0625 µg/mL and an MIC ([5]; Streptococcus pneumoniae, read-out: MIC alone) of 0.25 µg/mL.

In the case of `CNC1=C([N+](=O)[O-])C2(C(=O)Nc3ccccc32)C2=C(CC(C)(C)CC2=O)O1` (stereo not shown) [Compound 4a, 7,7-Dimethyl-2-(methylamino)-3-nitro-7,8-dihydrospiro[chromene-4,3′-indoline]-2′,5(6 H)-dione], the inhibition at 250 µg/mL [6] is reported as 37.3%, the inhibition at 250 µg/mL [7] is reported as 41.5% and the inhibition at 250 µg/mL [8] is reported as 29.7%. The inhibition at 250 µg/mL [9] was 43.2%.

`CNC1=C([N+](=O)[O-])C2(C(=O)Nc3ccc(Cl)cc32)C2=C(CC(C)(C)CC2=O)O1` (stereo not shown) [Compound 4b] gave an inhibition at 250 µg/mL [6] of 18%, an inhibition at 250 µg/mL [7] of 31.9% and an inhibition at 250 µg/mL [8] of 21.3%. It also gave an inhibition at 250 µg/mL [9] of 43.2%.

`CNC1=C([N+](=O)[O-])C2(C(=O)Nc3ccc(Br)cc32)C2=C(CC(C)(C)CC2=O)O1` (stereo not shown) [Compound 4c] was tested, and the MIC [10] was 250 µg/mL (≈ 558 µM), the “% inhibition at 250 μg/mL” value ([6]; P. auroginosa MTCC 2453, 250 μg/mL, 24 h) was “complete growth inhibition” and the inhibition at 250 µg/mL [6] was 100%. The inhibition at 250 µg/mL [7] was 38.1%, the inhibition at 250 µg/mL [8] was 21.5% and the inhibition at 250 µg/mL [9] was 40.7%.
